Data set [1] has as its target T1, Dual specificity tyrosine-phosphorylation-regulated kinase 1A (Homo sapiens, UniProt Q13627). In words: Inhibition of recombinant human N-terminal Hex-tagged DYRK1A (127 to 485 residues) expressed in Escherichia coli BL21 (DE3) incubated for 1.5 hrs by TR-FRET assay. In general terms: Time-resolved FRET reads energy transfer from a long-lived donor to a nearby acceptor.

Data set [2] in a line: Metabolic stability in human liver microsomes assessed as intrinsic clearance. It counts as ADME, Microsome. The conditions noted are these: read-out: CLH. In short, it runs like this:
(§1)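 Microsomal incubations with human or rat liver microsomes. Intrinsic clearance given in µL/min/mg; values are the mean of n = 2.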
A general note: Microsomes from liver hold many membrane-bound enzymes, among them those of drug oxidation.

Data set [3] has as its target T2, Dual specificity tyrosine-phosphorylation-regulated kinase 2 (Homo sapiens) (UniProt Q92630).
T2 sequence (whole entry): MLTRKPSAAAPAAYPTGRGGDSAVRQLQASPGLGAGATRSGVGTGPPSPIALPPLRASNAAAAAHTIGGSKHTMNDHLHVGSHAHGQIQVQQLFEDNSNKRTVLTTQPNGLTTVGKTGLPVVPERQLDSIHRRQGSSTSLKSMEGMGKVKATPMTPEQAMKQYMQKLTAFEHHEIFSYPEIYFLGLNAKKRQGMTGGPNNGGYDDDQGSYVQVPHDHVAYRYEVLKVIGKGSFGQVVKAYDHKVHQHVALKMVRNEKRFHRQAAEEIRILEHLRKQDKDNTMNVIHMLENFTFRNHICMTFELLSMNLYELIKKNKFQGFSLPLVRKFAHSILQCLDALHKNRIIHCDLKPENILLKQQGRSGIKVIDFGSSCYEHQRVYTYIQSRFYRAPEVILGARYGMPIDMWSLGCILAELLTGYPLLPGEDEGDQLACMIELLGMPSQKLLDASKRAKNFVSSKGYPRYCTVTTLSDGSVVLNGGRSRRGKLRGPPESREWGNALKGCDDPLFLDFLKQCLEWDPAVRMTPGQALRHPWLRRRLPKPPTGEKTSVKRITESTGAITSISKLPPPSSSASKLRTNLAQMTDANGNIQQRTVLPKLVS
Put plainly: Inhibition of recombinant human full length DYRK2 (1 to 528 residues) expressed in mammalian expression system at 1 uM by DiscoverX competition binding assay relative to control. The method in brief:
(§2)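 Competition binding assay with test compound at 1 µM inhibitor concentration. Result expressed as percent inhibition, single determination (n=1). The kinome-wide panel also gave a selectivity score, S-Score(40).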

Data set [4] can be described thus: Apparent permeability from basolateral to apical side in dog MDCK-MDR1 cells. Format: ADME, cell-based, Canis lupus familiaris. The method in brief: (§3)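 MDCK cells transfected with human MDR1 gene. Apparent permeability coefficient (Papp, 10^-6 cm/s) measured across the cell layer in each direction, apical to basolateral and basolateral to apical. Mean values reported; efflux ratio taken as Papp B2A / Papp A2B.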

Data set [5] is described as follows: Efflux ratio of apparent permeability from basolateral to apical side over apical to basolateral side in dog MDCK-MDR1 cells. Format: ADME, cell-based, Canis lupus familiaris. The method in brief:
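MDCK cells transfected with human MDR1 gene (Cyprotex assay); permeability coefficient (Papp) measured in both directions, apical to basolateral and basolateral to apical; efflux ratio taken as mean Papp B2A divided by mean Papp A2B.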

Data set [6] in a line: Thermodynamic solubility of compound at pH 6.8. Format: physicochemical. As to conditions: buffer, read-out: Therm_solubility. The method in brief: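 Thermodynamic (intrinsic) solubility by shake-flask method in PBS buffer at pH 6.8. Reported in mg/mL from a single experiment.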
Data set [7] concerns the target Dual specificity protein kinase CLK3 (Homo sapiens) (UniProt P49761). Put plainly: Inhibition of recombinant human full length CLK3 (1 to 490 residues) expressed in bacterial expression system at 1 uM by DiscoverX competition binding assay relative to control. The method in brief: as §2
Data set [8] is described as follows: Apparent permeability from apical to basolateral side in dog MDCK-MDR1 cells. It counts as ADME, cell-based, Canis lupus familiaris. The method in brief:
as §3

Data set [9] concerns the target Dual specificity tyrosine-phosphorylation-regulated kinase 1B (Homo sapiens) (UniProt Q9Y463). Put plainly: Inhibition of recombinant human full length DYRK1B (1 to 629 residues) expressed in bacterial expression system at 1 uM by DiscoverX competition binding assay relative to control. The method in brief:
as §2

In data set [10] the target is Dual specificity protein kinase CLK1 (Homo sapiens) (UniProt P49759). Put plainly: Inhibition of recombinant human full length CLK1 (1 to 484 residues) expressed in bacterial expression system at 1 uM by DiscoverX competition binding assay relative to control. The method in brief:
as §2

Data set [11] concerns the target Glycogen synthase kinase-3 beta (Homo sapiens) (UniProt P49841). In words: Inhibition of recombinant human full length GSK3beta (1 to 433 residues) expressed in mammalian expression system at 1 uM by DiscoverX competition binding assay relative to control. In short, it runs like this:
as §2

Data set [12] is described as follows: Metabolic stability in rat liver microsomes assessed as intrinsic clearance. It counts as ADME, Microsome. The conditions noted are these: read-out: CLH. The method in brief:
as §1

Data set [13] addresses Cyclin-dependent kinase 2 (Homo sapiens) (UniProt P24941). Put plainly: Inhibition of recombinant human full length CDK2 (1 to 298 residues) expressed in bacterial expression system at 1 uM by DiscoverX competition binding assay relative to control. In short, it runs like this:
as §2

The target of data set [14] is T1, Dual specificity tyrosine-phosphorylation-regulated kinase 1A. Put plainly: Inhibition of recombinant human DYRK1A (129 to 509 residues) expressed in mammalian expression system at 1 uM by DiscoverX competition binding assay relative to control. The method in brief: as §2
The target in data set [15] is Dual specificity protein kinase CLK2 (Homo sapiens) (UniProt P49760). Put plainly: Inhibition of recombinant human partial length CLK2 (144 to 484 residues) expressed in bacterial expression system at 1 uM by DiscoverX competition binding assay relative to control. In short, it runs like this: as §2
For data set [16], the target named is T1, Dual specificity tyrosine-phosphorylation-regulated kinase 1A. Put plainly: Binding affinity to DYRK1A (unknown origin) assessed as dissociation constant measured for 60 to 300 sec by SPR analysis. (In general: SPR reads the build-up and loss of mass on a sensor chip optically.)
Data set [17] has the same target. Put plainly: Inhibition of DYRK1A (unknown origin) at 1 uM by PanQinase assay relative to control.
The target of data set [18] is Cyclin-dependent kinase 2 (Homo sapiens) (UniProt P24941). In words: Inhibition of CDK2 (unknown origin) at 1 uM by PanQinase assay relative to control.

≈ marks a conversion by molar mass, not a printed value.

Sequence of Dual specificity protein kinase CLK2 (Homo sapiens) (P49760 whole entry, looked up, the tested form may be a part): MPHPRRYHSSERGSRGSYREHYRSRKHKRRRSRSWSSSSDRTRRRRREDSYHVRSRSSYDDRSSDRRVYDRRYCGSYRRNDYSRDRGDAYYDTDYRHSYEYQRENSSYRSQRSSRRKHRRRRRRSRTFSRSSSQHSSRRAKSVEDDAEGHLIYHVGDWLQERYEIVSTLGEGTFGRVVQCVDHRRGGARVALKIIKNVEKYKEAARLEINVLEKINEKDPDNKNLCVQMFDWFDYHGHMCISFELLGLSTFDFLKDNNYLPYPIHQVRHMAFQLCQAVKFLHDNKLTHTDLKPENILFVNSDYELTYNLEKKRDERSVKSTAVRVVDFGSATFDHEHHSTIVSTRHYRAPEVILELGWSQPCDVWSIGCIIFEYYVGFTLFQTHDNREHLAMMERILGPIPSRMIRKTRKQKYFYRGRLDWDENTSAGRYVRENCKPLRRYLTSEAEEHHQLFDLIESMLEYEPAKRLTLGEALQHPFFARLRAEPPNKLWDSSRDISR
Sequence of Dual specificity protein kinase CLK1 (Homo sapiens) (P49759 whole entry, looked up, the tested form may be a part): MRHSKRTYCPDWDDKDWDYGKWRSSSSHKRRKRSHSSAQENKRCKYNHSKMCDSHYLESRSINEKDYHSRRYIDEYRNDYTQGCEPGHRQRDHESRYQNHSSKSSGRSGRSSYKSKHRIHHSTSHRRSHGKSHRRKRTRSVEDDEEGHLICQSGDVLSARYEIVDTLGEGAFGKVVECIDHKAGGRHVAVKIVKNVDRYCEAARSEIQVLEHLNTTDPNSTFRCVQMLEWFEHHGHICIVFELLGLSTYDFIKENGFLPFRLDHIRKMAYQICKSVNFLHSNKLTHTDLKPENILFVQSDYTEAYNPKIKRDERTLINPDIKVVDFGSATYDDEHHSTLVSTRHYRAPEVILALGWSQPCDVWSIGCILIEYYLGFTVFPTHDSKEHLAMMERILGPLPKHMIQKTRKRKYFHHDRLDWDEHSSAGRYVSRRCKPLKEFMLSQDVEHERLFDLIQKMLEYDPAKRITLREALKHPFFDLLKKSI
Sequence of Dual specificity protein kinase CLK3 (Homo sapiens) (P49761 whole entry, looked up, the tested form may be a part): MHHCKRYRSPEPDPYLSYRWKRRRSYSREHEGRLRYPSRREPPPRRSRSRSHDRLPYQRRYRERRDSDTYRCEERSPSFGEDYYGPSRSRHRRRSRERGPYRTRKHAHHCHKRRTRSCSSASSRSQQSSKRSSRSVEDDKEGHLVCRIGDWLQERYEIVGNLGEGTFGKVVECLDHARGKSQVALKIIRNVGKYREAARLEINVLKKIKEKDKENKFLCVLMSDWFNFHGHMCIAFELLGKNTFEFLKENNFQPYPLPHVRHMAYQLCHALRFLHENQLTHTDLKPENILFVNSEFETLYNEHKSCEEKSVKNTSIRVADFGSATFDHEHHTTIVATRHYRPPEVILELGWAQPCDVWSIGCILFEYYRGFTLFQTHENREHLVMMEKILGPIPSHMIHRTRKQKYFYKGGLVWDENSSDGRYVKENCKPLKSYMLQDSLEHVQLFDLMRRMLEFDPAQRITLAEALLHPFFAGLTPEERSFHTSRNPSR
Sequence of Glycogen synthase kinase-3 beta (Homo sapiens) (P49841 whole entry, looked up, the tested form may be a part): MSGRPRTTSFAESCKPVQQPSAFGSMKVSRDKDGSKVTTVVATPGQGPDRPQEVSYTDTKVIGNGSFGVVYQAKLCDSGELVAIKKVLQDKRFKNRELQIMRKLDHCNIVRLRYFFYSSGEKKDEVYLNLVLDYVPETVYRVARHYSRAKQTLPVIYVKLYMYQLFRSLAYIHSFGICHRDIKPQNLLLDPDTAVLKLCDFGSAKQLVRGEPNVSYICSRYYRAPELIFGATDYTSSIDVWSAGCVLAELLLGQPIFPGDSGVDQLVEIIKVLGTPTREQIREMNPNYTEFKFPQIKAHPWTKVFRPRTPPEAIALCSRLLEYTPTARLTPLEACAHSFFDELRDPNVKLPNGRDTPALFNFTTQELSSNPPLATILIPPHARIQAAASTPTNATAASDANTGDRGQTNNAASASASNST
Sequence of Dual specificity tyrosine-phosphorylation-regulated kinase 1B (Homo sapiens) (Q9Y463 whole entry, looked up, the tested form may be a part): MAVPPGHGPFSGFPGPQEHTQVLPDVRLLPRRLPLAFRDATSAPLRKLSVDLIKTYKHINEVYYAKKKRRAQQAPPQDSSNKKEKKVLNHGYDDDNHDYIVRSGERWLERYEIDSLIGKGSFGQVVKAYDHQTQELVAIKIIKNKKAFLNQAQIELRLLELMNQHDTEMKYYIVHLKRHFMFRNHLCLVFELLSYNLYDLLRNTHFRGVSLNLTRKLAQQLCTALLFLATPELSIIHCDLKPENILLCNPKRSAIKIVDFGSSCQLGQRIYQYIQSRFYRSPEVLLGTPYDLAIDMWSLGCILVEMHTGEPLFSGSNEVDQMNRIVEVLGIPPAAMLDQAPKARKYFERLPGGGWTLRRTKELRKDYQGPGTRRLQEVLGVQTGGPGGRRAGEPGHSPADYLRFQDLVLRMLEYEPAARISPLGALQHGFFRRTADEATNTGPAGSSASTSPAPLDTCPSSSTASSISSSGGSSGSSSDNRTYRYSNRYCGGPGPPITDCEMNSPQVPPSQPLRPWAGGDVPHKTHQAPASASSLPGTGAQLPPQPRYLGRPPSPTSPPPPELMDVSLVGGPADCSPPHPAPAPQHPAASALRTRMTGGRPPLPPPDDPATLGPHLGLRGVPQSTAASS

`COc1cccc(Nc2nccc(-c3cnn4ncccc34)n2)c1` [PYRAZOLOPYRIDAZINE 1]: the IC50 in data set [1] is 12 nM.

Take `COc1cccc(N(C)c2nccc(-c3cnn4ncccc34)n2)c1`: the 50% inhibitory concentration (IC50) in data set [1] amounted to 97 nM.

`N#Cc1ccc(Nc2nccc(-c3cnn4ncccc34)n2)cc1`: the IC50 in [1] is 103 nM.

As for `COc1ccccc1Nc1nccc(-c2cnn3ncccc23)n1`, the IC50 in [1] came to 137 nM.

With `Cc1ccccc1Nc1nccc(-c2cnn3ncccc23)n1`, in [1], the IC50 was found to be 64 nM.

As for `N#Cc1cccc(Nc2nccc(-c3cnn4ncccc34)n2)c1` [GW778894X], in data set [1], the IC50 is 5 nM.

Turning to `Cc1cccc(N(C)c2nccc(-c3cnn4ncccc34)n2)c1`, the microsomal CLint in data set [2] came out at 75 µL/min/mg; in data set [12], 805 µL/min/mg. The inhibition in data set [3] is 19%; in data set [7], 6%; in data set [9] it was 0%; in data set [10] it was 59%; in data set [11], 4%; in [13], 12%. Moreover, the values for the inhibition in data set [14] and in data set [15] were 65% and 59%, respectively. The Papp B→A in [4] came to 20.1 ×10⁻⁶ cm/s. Further, in data set [5], the efflux ratio is 0.96. In addition, the solubility thermodynamic in data set [6] was 10 µg/mL (≈ 31.6 µM). The IC50 in data set [1] is 76 nM. Moreover, in data set [8], the Papp A→B was determined as 20.9 ×10⁻⁶ cm/s.

For `Cc1cccc(Nc2nccc(-c3cnn4ncccc34)n2)c1`, the Kd in data set [16] turned out to be 8.9 nM. In addition, the IC50 in data set [1] amounted to 7 nM.

As for `CN(c1ccccc1)c1nccc(-c2cnn3ncccc23)n1`, the inhibition in [17] turned out to be 79%; in data set [18], 33%. Also, the IC50 in data set [1] turned out to be 186 nM.

On to `c1ccc(Nc2nccc(-c3cnn4ncccc34)n2)cc1`, for which the inhibition in data set [17] is 97%; in data set [18] it was 98%. The IC50 in data set [1] was found to be 38 nM.

In general, IC50 refers to the concentration needed to halve the response being measured. The inhibition is the change of the read-out against control, counted positive when it falls. What is called Papp B→A is how fast a substance crosses the layer from the basolateral side. What is called efflux ratio is the permeability from basolateral to apical divided by that in the opposite direction, in the common usage. For orientation: Papp A→B means how fast a substance crosses the layer from the apical side. In general, Kd refers to the concentration at which binding is half-saturated.

For the origin of these results see ChEMBL document CHEMBL4619818, “Mining Public Domain Data to Develop Selective DYRK1A Inhibitors” (ACS Med Chem Lett, 2020).
